We go through four compounds from ChEMBL document CHEMBL2406957, “C-(α-d-Glucopyranosyl)-phenyldiazomethanes-irreversible inhibitors of α-glucosidase” (Bioorg Med Chem, 2013).

Data set [1] is described as follows: Reversible inhibition of Saccharomyces cerevisiae alpha-glucosidase using PNPG as substrate.
For data set [2], the system named is Saccharomyces cerevisiae. As to the kind of experiment: Inhibition of Saccharomyces cerevisiae alpha-glucosidase using PNPG as substrate at 60 uM incubated for 40 mins prior to substrate addition measured after 5 mins by spectrophotometry relative to control. In short, it runs like this: (§1)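 Enzyme (final 4 µg/mL, 0.064 µM) incubated 40 min at 30 °C in pH 7.5 buffer with compound at final 0.01–0.08 mM. Aliquot then added to 2 mM PNPG in pH 6.8 buffer for 5 min at 30 °C. Reaction quenched with Na2CO3, p-nitrophenolate read at 400 nm. Residual activity expressed relative to enzyme control.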

Data set [3] can be described thus: Half life of the compound in buffer at 50 uM at pH 6.0 by UV-vis spectrophotometric analysis. Type of data set: physicochemical. In short, it runs like this: (§2)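 Isolated diazo compound dissolved at 50 μM in buffer of set pH (7.0 down to 3.0) in a cuvette; UV spectra scanned 190–350 nm every 30 s at room temperature until no further change. Blue shift of λmax followed; decay fitted to a single exponential, t1/2 = t1 ln2.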

Data set [4] can be described thus: Inhibition of Saccharomyces cerevisiae alpha-glucosidase using PNPG as substrate incubated for 40 mins prior to substrate addition measured after 5 mins by spectrophotometry. In short, it runs like this: as §1
A short description of data set [5]: Half life of the compound in buffer at 50 uM at pH 4.0 by UV-vis spectrophotometric analysis. Type of data set: physicochemical. In short, it runs like this: as §2
Data set [6] is described as follows: Chemical stability of the compound in neutral media at 50 uM at pH 7.0 by UV-vis spectrophotometric analysis. Type of data set: physicochemical. To be noted: buffer, pH 7, 50 µM. In short, it runs like this:
as §2

The test system of data set [7] is Saccharomyces cerevisiae. As to the kind of experiment: Irreversible inhibition of Saccharomyces cerevisiae alpha-glucosidase using PNPG as substrate assessed as residual enzyme activity incubated for 5 to 40 mins prior to substrate addition measured after 5 mins by spectrophotometry. Put shortly: (§3)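 Yeast α-glucosidase (final 4 µg/mL, 0.064 µM) preincubated at 30 °C in pH 7.5 Tris–HCl with inhibitor at final 0.01–0.08 mM. Aliquots taken at 5–40 min into 2 mM PNPG (pH 6.8), 5 min at 30 °C, Na2CO3 quench, A400. Activity as % of no-inhibitor control. kobs from first-order fits; Ki and ki from double-reciprocal Kitz–Wilson replot.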

Data set [8] can be described thus: Half life of the compound in buffer at 50 uM at pH 3.0 by UV-vis spectrophotometric analysis. It counts as physicochemical. Put shortly:
as §2

The subject of data set [9] is Saccharomyces cerevisiae. As to the kind of experiment: Irreversible inhibition of Saccharomyces cerevisiae alpha-glucosidase using PNPG as substrate at 0.04 mM incubated for 5 to 40 mins prior to substrate addition measured after 5 mins by spectrophotometry in presence of (2R,3R,4R,5S,6R)-2-((R)-amino(phenyl)methyl)-6-(hydroxymethyl)tetrahydro-2H-pyran-3,4,5-triol.

A short description of data set [10]: Irreversible inhibition of Saccharomyces cerevisiae alpha-glucosidase using PNPG as substrate by Kitz-Wilson plot analysis. In short, it runs like this:
as §3

A short description of data set [11]: Half life of the compound in buffer at 50 uM at pH 5.0 by UV-vis spectrophotometric analysis. It counts as physicochemical. In short, it runs like this:
as §2

Active and inactive are the calls of the source. The calls are words filed in the database; no cut-off is given here.

With `N[C@H](c1ccccc1)[C@H]1O[C@H](CO)[C@@H](O)[C@H](O)[C@H]1O`, in data set [1], the Ki stood at 1.1 µM.
Consider `N#Cc1ccc(C[C@H]2O[C@H](CO)[C@@H](O)[C@H](O)[C@H]2O)cc1`, for which the inhibition with Saccharomyces cerevisiae [2] is 40%.
On the same count and under the same terms, to `N#Cc1ccc([C@H](O)[C@H]2O[C@H](CO)[C@@H](O)[C@H](O)[C@H]2O)cc1` belongs 40%.
Consider `N#Cc1ccc(C(=[N+]=[N-])[C@H]2O[C@H](CO)[C@@H](O)[C@H](O)[C@H]2O)cc1`, for which the half-life at 50 µM in data set [3] is 4.2 min; in data set [5] it was 0.483 min; in [8], 0.183 min; in data set [11], 2.35 min. In data set [4], this compound came in with an IC50 of 20.6 µM. Moreover, the inhibition with Saccharomyces cerevisiae [2] is 90%; in the data set on Saccharomyces cerevisiae [7], “Dose-dependent effect”. The Stability result in data set [6] was “Stable”. Also, the inhibition entry with Saccharomyces cerevisiae [9] is “inactive”. Also, the Ki in [10] amounted to 2160 µM.
